# From ChEMBL document CHEMBL5252537, “Usnic Acid Benzylidene Analogues as Potent Mechanistic Target of Rapamycin Inhibitors for the Control of Breast Malignancies” (J Nat Prod, 2017)
# Active and inactive are the calls of the source. The rule behind the calls is not given here.
# Experiments:
# BT-474 = test: Induction of autophagy in human BT-474 cells assessed as autophagic vacuoles by microscopic analysis; format: functional, cell-based
# How it was run: (§1)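 Cells of each line treated with compound and examined by light microscopy for autophagic vacuoles, compared with control cells.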
# [1] = target: Serine/threonine-protein kinase mTOR (Homo sapiens) (UniProt P42345); test: Inhibition of mTOR in human […] cells assessed as reduction in phosphorylated 4E-BP1 level at 0.25 to 0.5 uM by Western blot analysis; format: cell-based; details: MCF7, dose 0.25-0.5 µM
# How it was run: (§2)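 Cells seeded at 5 × 10^5 per 100 mm dish and allowed to attach overnight. Treated with compound or DMSO for 72 h (HGF 100 ng/mL added for MDA-MB-231). Lysed in RIPA buffer with protease inhibitors. 30 μg protein run on SDS-PAGE, transferred to PVDF, blocked in 5% BSA/TBST. Primary antibodies overnight at 4 °C, HRP secondary antibodies, chemiluminescent detection.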
# MDA-MB-231 [2] = test: Antitumor activity against human MDA-MB-231/GFP cells xenografted in athymic nude mouse assessed as reduction in mean tumor volume at 10 mg/kg, ip measured after 34 days post inoculation (reference value: 1835 +/- 251 mm3); details: time 34 day
# [3] = Toxicity in athymic nude mouse xenografted with human MCF7 cells at 10 mg/kg, ip measured after 75 days post inoculation; details: in vivo, 1800 h
# MDA-MB-231 [4] = test: Antimigratory activity in human MDA-MB-231 cells assessed as inhibition of cell migration after 23 hrs by scratch wound healing assay; format: functional, cell-based
# How it was run: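 Cells seeded at 1 × 10^5/well and grown to a confluent monolayer, then scratched with a 200 μL pipet tip. Held 5 h in serum-free medium, then given medium with HGF (100 ng/mL) plus compound or DMSO. Norstictic acid (15 μM) was the positive control. Wound width photographed at 0 h and followed up to 24 h; cells MeOH-fixed. Percent migration from wound thickness versus DMSO wells; IC50 calculated.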
# MCF7 [5] = test: Induction of autophagy in human MCF7 cells assessed as increase in beclin-1 level at 0.4 to 0.8 uM by Western blotting analysis; format: functional, cell-based; details: dose 0.4-0.8 µM; how it was run: as §2
# MDA-MB-231 [6] = test: Antitumor activity against human MDA-MB-231/GFP cells xenografted in athymic nude mouse assessed as inhibition of tumor growth at 10 mg/kg, ip administered for 3 weeks; set-up: scale not given: the % may be the effect or the level left
# MCF7 [7] = test: Inhibition of colony formation in human MCF7 cells at 0.2 uM incubated for 8 days by inverted phase contrast microscopic analysis; format: functional; details: MCF7, 192 h, time 8 day
# How it was run: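 Soft agar assay: 5 × 10^3 MCF-7 cells per well in a cell/agar matrix layered over a base agar layer. Overlaid with 10% serum medium containing 0.2 or 0.6 μM compound, or DMSO. Colonies photographed under inverted phase-contrast microscopy after 8 days. Matrix then solubilized, MTT added (4 h, 37 °C), detergent added, A570 read. Growth normalized to DMSO.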
# [8] = target: Serine/threonine-protein kinase mTOR (Homo sapiens) (UniProt P42345); test: Inhibition of mTOR in human […] cells assessed as reduction in p-S6K level at 0.25 to 0.5 uM by Western blot analysis; format: cell-based; details: MCF7, dose 0.25-0.5 µM; how it was run: as §2
# [9] = Toxicity in athymic nude mouse xenografted with human MDA-MB-231/GFP cells assessed as reduction in body weight at 10 mg/kg, ip measured after 34 days post inoculation; details: in vivo, 816 h
# [10] = target: Serine/threonine-protein kinase mTOR (Homo sapiens) (UniProt P42345); test: Inhibition of mTOR in human MDA-MB-231 cells assessed as reduction in phosphorylated 4E-BP1 level at 0.25 to 0.5 uM by Western blot analysis; format: cell-based; details: dose 0.25-0.5 µM; how it was run: as §2
# MDA-MB-231 [11] = test: Induction of autophagy in human MDA-MB-231 cells assessed as increase in LC3 level at 0.4 to 0.8 uM by Western blotting analysis; format: functional, cell-based; details: dose 0.4-0.8 µM; how it was run: as §2
# MCF7 [12] = test: Induction of autophagy in human MCF7 cells assessed as autophagic vacuoles by microscopic analysis; format: functional, cell-based; how it was run: as §1
# MCF7 [13] = test: Antiproliferative activity against human MCF7 cells incubated for 72 hrs by MTT assay; format: functional, cell-based; details: MCF7, 72 h
# How it was run: (§3)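 Cells seeded at 5 × 10^3/well and allowed to attach overnight, then washed with PBS. Compound diluted from 10 mM DMSO stock into medium (100 ng/mL HGF added for c-Met-expressing cells), in triplicate, 72 h at 37 °C. MTT added for 4 h, formazan dissolved in DMSO, absorbance read at 570 nm. Cell numbers taken from a standard curve; IC50 calculated.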
# MDA-MB-231 [14] = test: Antiproliferative activity against human MDA-MB-231 cells incubated for 72 hrs by MTT assay; format: functional, cell-based; details: MDA-MB-231, 72 h; how it was run: as §3
smiles,measurement,setting,value
CC(=O)C1=C(O)C=C2Oc3c(C(=O)/C=C/c4ccc(OC(F)(F)F)cc4)c(O)c(C)c(O)c3[C@]2(C)C1=O,Activity,BT-474,Active
same,inhibition,[1],Active
same,Activity,MDA-MB-231 [2],692 mm3
same,Activity,[3],Non-Toxic
same,Activity,MDA-MB-231 [4],Dose-Dependent Effect
same,IC50,"MDA-MB-231 [4]; MDA-MB-231, 23 h",510 nM
same,Activity,MCF7 [5],Active
same,Activity,MDA-MB-231 [6],62.3%
same,inhibition at 0.2 µM,MCF7 [7],22.9%
same,inhibition,[8],Active
same,Activity,[9],Non-Toxic
same,inhibition,[10],Active
same,Activity,MDA-MB-231 [11],Active
same,Activity,MCF7 [12],Active
same,IC50,MCF7 [13],280 nM
same,IC50,MDA-MB-231 [14],320 nM
